Data published in ChEMBL document CHEMBL1773034 (J Nat Prod, 2011).
Activity calls are given as the source filed them. The calls are words filed in the database; no cut-off is given here.

Assays:
[1] = tested on: THP-1; experiment: Antiinflammatory activity against human THP1 cells of assessed as inhibition of LPS-induced TNFalpha protein synthesis at 10 uM pretreated for 1 hr before LPS challenge measured after 2 to 10 hrs relative to control; assay type: functional
[2] = tested on: THP-1; experiment: Antiinflammatory activity against human THP1 cells assessed as inhibition of LPS-induced NFKB p65 subunit translocation to nucleus at 10 uM pretreated for 1 hr before LPS challenge relative to control; assay type: functional
In short: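 PMA-differentiated THP-1 macrophages pretreated 1 h (0.1% DMSO vehicle), then 1 μg/mL E. coli 0111:B4 LPS; harvested 1 h after LPS by trypsinization/scraping. Cytoplasmic and nuclear fractions separated; p65 quantified in each by transcription-factor ELISA-type kit, cytoplasm/nuclear ratio calculated. Means ± SE, three independent experiments, three measurements each.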

[3] = tested on: THP-1; experiment: Antiinflammatory activity against human THP1 cells of assessed as inhibition of LPS-induced COX-2 gene expression at 10 uM pretreated for 1 hr before LPS challenge measured after 4 hrs by RT-qPCR; assay type: functional, cell-based
In short: (§1)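 THP-1 monocytes, PMA-differentiated to macrophages, pretreated 1 h with compound in DMSO (0.1% final), then stimulated with 1 μg/mL LPS. Cells lysed in wells at 2, 4, 6 and 10 h post-LPS; TaqMan two-step RT-qPCR, ROX-normalized, ΔΔCT with unstimulated control set to 1. Means ± SE, three independent experiments.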

[4] = target: T1, Prostaglandin G/H synthase 2 (Homo sapiens, UniProt P35354); experiment: Inhibition of human recombinant COX-2 assessed as PGE2 production from arachidonic acid after 20 mins enzyme immunoassay
T1 sequence (P35354 whole entry): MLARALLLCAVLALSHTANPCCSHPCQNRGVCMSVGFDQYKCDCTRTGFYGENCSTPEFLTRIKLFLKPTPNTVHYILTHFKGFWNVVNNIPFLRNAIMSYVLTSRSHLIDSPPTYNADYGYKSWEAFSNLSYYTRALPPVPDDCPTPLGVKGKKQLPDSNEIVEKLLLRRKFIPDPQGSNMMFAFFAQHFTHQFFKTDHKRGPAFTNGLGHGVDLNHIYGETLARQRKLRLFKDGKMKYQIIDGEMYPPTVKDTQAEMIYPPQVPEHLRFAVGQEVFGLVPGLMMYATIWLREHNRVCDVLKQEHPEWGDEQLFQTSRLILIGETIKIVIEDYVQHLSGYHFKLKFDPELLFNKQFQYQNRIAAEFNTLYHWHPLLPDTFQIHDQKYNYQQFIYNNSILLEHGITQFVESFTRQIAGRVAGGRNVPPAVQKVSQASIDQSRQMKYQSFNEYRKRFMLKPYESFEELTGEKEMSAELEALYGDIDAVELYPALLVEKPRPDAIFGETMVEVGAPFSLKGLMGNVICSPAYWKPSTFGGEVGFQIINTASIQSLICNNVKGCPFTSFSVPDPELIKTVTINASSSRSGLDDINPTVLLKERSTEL

[5] = tested on: THP-1; experiment: Antiinflammatory activity against human THP1 cells of assessed as inhibition of LPS-induced TNFalpha gene expression at 10 uM pretreated for 1 hr before LPS challenge measured after 2 to 10 hrs by RT-qPCR; assay type: functional, cell-based; in short: as §1
[6] = target: T2, Prostaglandin G/H synthase 1 (Ovis aries, UniProt P05979); experiment: Inhibition of ram seminal vesicle COX-1 assessed as PGE2 production from arachidonic acid after 20 mins enzyme immunoassay; assay type: tissue-based
T2 sequence (P05979 whole entry): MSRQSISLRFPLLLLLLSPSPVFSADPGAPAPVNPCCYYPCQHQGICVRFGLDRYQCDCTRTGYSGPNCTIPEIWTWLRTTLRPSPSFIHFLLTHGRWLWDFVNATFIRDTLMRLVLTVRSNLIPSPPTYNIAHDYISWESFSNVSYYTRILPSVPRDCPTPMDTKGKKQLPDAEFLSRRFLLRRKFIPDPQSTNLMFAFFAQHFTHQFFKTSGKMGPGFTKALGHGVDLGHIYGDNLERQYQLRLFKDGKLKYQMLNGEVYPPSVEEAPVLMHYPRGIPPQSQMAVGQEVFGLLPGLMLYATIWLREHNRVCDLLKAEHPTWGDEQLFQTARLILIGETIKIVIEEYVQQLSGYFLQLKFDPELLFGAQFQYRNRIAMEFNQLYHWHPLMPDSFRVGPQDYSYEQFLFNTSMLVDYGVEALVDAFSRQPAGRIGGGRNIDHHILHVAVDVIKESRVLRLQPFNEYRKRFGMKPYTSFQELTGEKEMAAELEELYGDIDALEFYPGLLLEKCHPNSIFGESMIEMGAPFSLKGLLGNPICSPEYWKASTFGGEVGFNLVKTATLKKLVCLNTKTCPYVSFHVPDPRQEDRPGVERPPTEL

[7] = tested on: THP-1; experiment: Antiinflammatory activity against human THP1 cells assessed as increase in LPS-induced ZFP36 gene expression at 10 uM pretreated for 1 hr before LPS challenge measured after 4 hrs by RT-qPCR relative to control
[8] = Selectivity ratio of IC50 for human recombinant COX2 to IC50 for ram seminal vesicle COX1; assay type: tissue-based
In short: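 Enzymes were human recombinant COX-2 (0.5 unit/reaction) and ram seminal vesicle COX-1 (1 unit/reaction), in 0.1 M Tris/HCl pH 8.0 with 5 μM hematin, 18 mM L-epinephrine, 50 μM EDTA. Compound in DMSO was preincubated 5 min at room temperature, then arachidonic acid was added for 20 min at 37 °C. PGE2 was read by competitive EIA at 405 nm. IC50 came from regression on ≥3 concentrations, with four independent experiments. Selectivity was taken as the COX-2/COX-1 IC50 ratio.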

[9] = tested on: RAW264.7; experiment: Antiinflammatory activity against mouse RAW264.7 cells assessed as nitric oxide production; assay type: functional, cell-based
[10] = tested on: RAW264.7; experiment: Antiinflammatory activity against mouse RAW264.7 cells assessed as iNOS gene expression; assay type: functional, cell-based
[11] = tested on: THP-1; experiment: Antiinflammatory activity against human THP1 cells assessed as inhibition of LPS-induced ZFP36 gene expression at 10 uM pretreated for 1 hr before LPS challenge measured after 2 hrs by RT-qPCR relative to control; assay type: functional; in short: as §1
[12] = tested on: THP-1; experiment: Antiinflammatory activity against human THP1 cells of assessed as inhibition of LPS-induced TNFalpha gene expression at 10 uM pretreated for 1 hr before LPS challenge measured after 2 hrs by RT-qPCR relative to control; assay type: functional; in short: as §1
[13] = tested on: THP-1; experiment: Antiinflammatory activity against human THP1 cells of assessed as inhibition of LPS-induced TNFalpha protein synthesis at 10 uM pretreated for 1 hr before LPS challenge measured after 2 to 10 hrs; assay type: functional, cell-based
[14] = Cytotoxicity against human THP1 cells after 24 hrs by erythrosin B staining; assay type: cell-based; details: THP-1 cells, read-out: LD50
In short: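 THP-1 monocytes given five increasing concentrations (1-50 μM for the flavone; 1-100 μM for indomethacin) from DMSO stocks, final DMSO 0.1%, in RPMI 1640 with 10% FBS. Incubated 24 h at 37 C, 5% CO2. Cells were mixed 1:1 with 0.1% erythrosin B in PBS and counted by hemocytometer, with unstained cells taken as viable. LD50 was calculated from dose-response curves.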

| SMILES | Ratio [1] | fold change (FC) [2] | Activity [3] | IC50 [4] [nM] | Activity [5] | IC50 [6] [nM] | Ratio [7] | Ratio IC50 [8] | Activity [9] | Activity [10] | fold change (FC) [11] | Ratio [12] | Activity [13] | CC50 at 24 h [14] [nM] | Activity [2] | Activity [11] |
| --- | --- | --- | --- | --- | --- | --- | --- | --- | --- | --- | --- | --- | --- | --- | --- | --- |
| CC(C)=CCc1c(-c2ccc(O)cc2O)oc2cc3c(c(O)c2c1=O)C=CC(C)(C)O3 [CUDRAFLAVONE B] | 20 | 3.2 | Active | 2500 | Active | 1500 | 2 | 1.7 | Dose-dependent effect | Dose-dependent effect | 5.8 | 5.8 | Active | 47600 |  |  |
| COc1ccc2c(c1)c(CC(=O)O)c(C)n2C(=O)c1ccc(Cl)cc1 [INDOMETHACIN] |  |  |  |  | Active |  |  |  |  |  |  |  |  | > 100000 | Active | Active |
